The values that follow come from ChEMBL document CHEMBL4257575, “Discovery of Novel Flavonoid Dimers To Reverse Multidrug Resistance Protein 1 (MRP1, ABCC1) Mediated Drug Resistance in Cancers Using a High Throughput Platform with "Click Chemistry"” (J Med Chem, 2018).

Each structure is given as a SMILES string. Activity calls are given as the source filed them. The rule behind the calls is not given here.

The target in series [1] is T1, Multidrug resistance-associated protein 1 (Homo sapiens, UniProt P33527). In words: Inhibition of MRP1 in human 2008/MRP1 cells assessed as potentiation of doxorubicin-induced cytotoxicity by measuring cell survival at 2 uM after 5 days by MTS assay relative to control. The series is classed as cell-based. Particulars: 120 h. Put shortly: (§1)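 2008/MRP1 cells (retroviral human MRP1 transfectant; RPMI 1640, 10% FBS) at 4,000 per well, with 100 nM doxorubicin plus crude, unpurified click products in DMSO: 2 µM in the primary screen, 1 µM in the secondary. Incubated 5 days at 37 °C. MTS/PMS added for 2 h at 37 °C, absorbance read at 490 nm. % survival is relative to wells without DOX or product. Run in triplicate, at least three experiments.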
T1 sequence (P33527 whole entry): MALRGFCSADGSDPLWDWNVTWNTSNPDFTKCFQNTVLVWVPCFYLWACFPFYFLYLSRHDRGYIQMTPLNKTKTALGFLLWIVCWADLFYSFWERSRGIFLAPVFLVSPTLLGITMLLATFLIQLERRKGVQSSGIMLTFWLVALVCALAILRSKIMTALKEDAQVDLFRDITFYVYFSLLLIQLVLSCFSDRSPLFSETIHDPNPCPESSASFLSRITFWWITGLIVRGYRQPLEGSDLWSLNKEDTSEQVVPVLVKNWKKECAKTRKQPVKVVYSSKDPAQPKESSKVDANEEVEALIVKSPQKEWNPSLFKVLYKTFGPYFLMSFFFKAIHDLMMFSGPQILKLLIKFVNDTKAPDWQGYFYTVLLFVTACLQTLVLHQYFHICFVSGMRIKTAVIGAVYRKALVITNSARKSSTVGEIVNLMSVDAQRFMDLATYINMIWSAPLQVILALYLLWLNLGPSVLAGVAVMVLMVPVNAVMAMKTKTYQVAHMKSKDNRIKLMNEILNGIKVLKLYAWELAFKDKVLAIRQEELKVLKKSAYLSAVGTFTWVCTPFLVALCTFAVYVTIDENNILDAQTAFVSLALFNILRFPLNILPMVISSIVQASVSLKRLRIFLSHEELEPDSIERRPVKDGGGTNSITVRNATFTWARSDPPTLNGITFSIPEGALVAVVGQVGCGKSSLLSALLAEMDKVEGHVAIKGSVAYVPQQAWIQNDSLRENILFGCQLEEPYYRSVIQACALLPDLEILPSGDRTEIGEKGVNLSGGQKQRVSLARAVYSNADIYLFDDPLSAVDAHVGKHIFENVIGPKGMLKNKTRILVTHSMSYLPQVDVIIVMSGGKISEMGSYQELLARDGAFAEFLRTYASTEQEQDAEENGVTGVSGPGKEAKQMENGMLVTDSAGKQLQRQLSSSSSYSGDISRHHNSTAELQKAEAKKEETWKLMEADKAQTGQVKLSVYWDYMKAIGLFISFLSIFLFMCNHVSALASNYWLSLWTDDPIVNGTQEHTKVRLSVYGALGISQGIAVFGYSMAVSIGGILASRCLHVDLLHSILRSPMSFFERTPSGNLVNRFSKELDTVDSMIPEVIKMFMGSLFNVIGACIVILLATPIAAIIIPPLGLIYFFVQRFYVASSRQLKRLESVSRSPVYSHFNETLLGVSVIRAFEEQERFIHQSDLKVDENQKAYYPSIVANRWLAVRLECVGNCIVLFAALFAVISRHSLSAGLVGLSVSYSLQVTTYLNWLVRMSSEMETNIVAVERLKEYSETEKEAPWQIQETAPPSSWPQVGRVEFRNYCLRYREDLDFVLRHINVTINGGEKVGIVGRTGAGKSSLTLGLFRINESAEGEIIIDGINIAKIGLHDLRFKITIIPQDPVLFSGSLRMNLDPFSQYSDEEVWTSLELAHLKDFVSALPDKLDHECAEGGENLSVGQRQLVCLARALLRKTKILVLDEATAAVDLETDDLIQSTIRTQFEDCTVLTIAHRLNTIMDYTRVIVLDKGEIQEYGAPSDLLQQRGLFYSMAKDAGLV
(In general: Tetrazolium dyes change colour on reduction, which living cells bring about.)

In series [2] the target is T1, Multidrug resistance-associated protein 1. In words: Inhibition of MRP1 in human 2008/MRP1 cells assessed as potentiation of doxorubicin-induced cytotoxicity by measuring cell survival at 1 uM after 5 days by MTS assay relative to control. Format: cell-based. Particulars: 120 h. In short, it runs like this: as §1
Series [3] can be described thus: Cytotoxicity against human 2008/MRP1 cells assessed as cell survival at 2 uM after 5 days by MTS assay relative to control. The series is classed as cell-based. Conditions: read-out: Survival.
Another series has as its system L929. In words: Cytotoxicity against mouse L929 cells assessed as reduction in cell survival after 5 days by MTS assay. The series is classed as cell-based. Conditions: L929, 120 h.
Series [4] deals with T1, Multidrug resistance-associated protein 1. In words: Inhibition of MRP1 in human 2008/MRP1 cells assessed as effect on doxorubicin efflux at 2 uM up to 105 mins by flow cytometric analysis. Format: cell-based. Put shortly:
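Efflux: cells preloaded with 20 µM DOX in supplemented RPMI1640 for 1 h at 37°C, washed, then kept with or without 2 µM modulator. […] Mean ± SEM; paired t test at each time point.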
In general terms: In flow cytometry, cells or beads pass a laser one at a time.

Another series has as its system MRP1. In words: in vitro. Conditions: mouse, L929 cells (IC50) versus 2008/MRP1 cells (EC50).
The test system of another series is Mus musculus. In words: Time duration at which plasma concentration stays above in vitro EC50 for MRP1 in Balb/c mouse at 10 mg/kg, iv measured up to 360 mins by LC-MS/MS analysis. Format: ADME, organism-based. Particulars: in vivo, 6 h. Put shortly: (§2)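 Female Balb/c mice given 10 mg/kg i.v. (25G needle) of the HCl salt, 1.5 mg/mL in NMP:Cremorphol:Tween 80:H₂O (5:5:4.5:85.5). Cardiac-puncture blood under ether at 15–360 min, 3 mice per time point; plasma spun 16,000 g, stored −20°C. Methanol precipitation with [¹³C6]paclitaxel internal standard; LC-MS/MS, BEH C18, water/methanol with 0.1% formic acid gradient. Mean ± SEM.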

A short description of series [5]: Plasma concentration in Balb/c mouse at 10 mg/kg, iv measured up to 360 mins by LC-MS/MS analysis. Conditions: in vivo, 6 h, BLD = below limit of detection. The series is classed as ADME, organism-based. Put shortly:
as §2

Series [6] in a line: Solubility in NMP/Cremorphol/Tween80/H2O (5:5:4.5:85.5) formulation. Format: physicochemical.
For series [7], the species on record is Homo sapiens. In words: Inhibition of P-gp in human LCC6MDR cells assessed as potentiation of paclitaxel-induced cytotoxicity by measuring fold reduction in paclitaxel IC50 at 1 uM after 5 days by MTS assay relative to paclitaxel alone. The series is classed as cell-based.
For series [8], the species on record is Homo sapiens. In words: Effect on MRP1 expression in human 2008/MRP1 cells up to 5 uM after 3 days by FITC staining based flow cytometry. Format: functional, cell-based.
For series [9], the species on record is Homo sapiens. In words: Effect on doxorubicin influx in human 2008/P cells at 2 uM incubated up to 60 mins by flow cytometric analysis. Format: functional, cell-based.
The species entered for series [10] is Homo sapiens. In words: Effect on doxorubicin influx in human 2008/MRP1 cells at 2 uM incubated up to 60 mins by flow cytometric analysis. The series is classed as functional, cell-based.

For `O=c1cc(-c2ccc(OCCCc3cn(CCOCCOc4ccc5c(=O)cc(-c6ccccc6)oc5c4)nn3)cc2)oc2cc(F)ccc12` [listing 1 of 2 here], the results for the Survival in series [1] and in series [2] were 41% and 49%, respectively. Further, the viability at 120 h, 2 µM in series [3] stood at 93%. Further, the IC50 in the series with L929 is over 100 µM. The INH entry in [4] is reported as “Active”. Moreover, in the series with MRP1, the selectivity ratio is over 1890.

For `Cl.O=c1cc(-c2ccc(OCCCc3cn(CCOCCOc4ccc5c(=O)cc(-c6ccccc6)oc5c4)nn3)cc2)oc2cc(F)ccc12`, in the series on Mus musculus, the Time was found to be 90 min.

As for `Cc1ccc2oc(-c3ccc(OCCOCCOCCOCCOCCOc4ccc(-c5cc(=O)c6cc(C)ccc6o5)cc4)cc3)cc(=O)c2c1`, the IC50 in the series on L929 was over 100 µM. For the same compound, the Cp result in series [5] is given as “Bld”. Besides, in series [6], the solubility result is reported as “Insoluble”.

Consider `Cc1ccc2oc(-c3ccc(OCCCCc4cn(CCOCCOc5ccc(-c6cc(=O)c7cc(F)ccc7o6)cc5)nn4)cc3)cc(=O)c2c1`, for which the values for the Survival in series [1] and in series [2] were 30% and 38%, respectively. Also, the viability at 120 h, 2 µM in [3] was 99%. Moreover, the IC50 with L929 was over 100 µM. In addition, the Ratio IC50 in the series listed under Homo sapiens [7] is 99.2. Further, in the series with MRP1, the selectivity ratio is over 400.

As for `Cc1ccc2oc(-c3ccc(OCCCCc4cn(CCOCCOCCOc5ccc(-c6cc(=O)c7cc(F)ccc7o6)cc5)nn4)cc3)cc(=O)c2c1`, the Survival in series [1] turned out to be 34%; in series [2], 41%. In addition, in series [3], the viability at 120 h, 2 µM was determined as 100%. Besides, in the series on L929, the 50% inhibitory concentration (IC50) was over 100 µM. Also, the Ratio IC50 in the series filed under Homo sapiens [7] worked out at 99.2. Further, in the series with MRP1, the selectivity ratio was over 461.

Take `O=c1cc(-c2ccccc2)oc2cc(OCCCc3cn(CCOCCOc4ccc5c(=O)cc(-c6ccccc6)oc5c4)nn3)ccc12`: the Survival in series [1] stood at 45%; in series [2], 49%. Moreover, the viability at 120 h, 2 µM in series [3] is 98%. In the series with L929, the IC50 is over 100 µM. In addition, the Ratio IC50 in the series filed under Homo sapiens [7] came to 4. For the same compound, the selectivity ratio in the series on MRP1 is over 336.

Turning to `Cc1ccc2oc(-c3ccc(OCCCCc4cn(CCOCCOCCOc5ccc(-c6cc(=O)c7cc(C)ccc7o6)cc5)nn4)cc3)cc(=O)c2c1`, the Survival in series [1] is reported as 38%; in [2], 50%. Further, the viability at 120 h, 2 µM in series [3] amounted to 100%. For the same compound, the IC50 with L929 was over 50 µM. Besides, the Ratio IC50 in the series listed under Homo sapiens [7] turned out to be 58.8. Also, the selectivity ratio in the series on MRP1 is over 365.

As to `O=c1cc(-c2ccccc2)oc2cc(OCCN(Cc3ccccc3)Cc3cn(CCOCCOCCOc4ccc(-c5cc(=O)c6cc(F)ccc6o5)cc4)nn3)ccc12`, the values for the Survival in series [1] and in [2] were 44% and 50%, respectively. Moreover, the viability at 120 h, 2 µM in series [3] stood at 72%. The IC50 in the series with L929 was over 100 µM. Moreover, the Ratio IC50 in the series listed under Homo sapiens [7] came out at 16.9. The selectivity ratio in the series with MRP1 is over 641.

As for `O=c1cc(-c2ccc(OCCOCCn3cc(CCCOc4ccc5c(=O)cc(-c6ccccc6)oc5c4)nn3)cc2)oc2ccccc12`, the Survival in series [1] came out at 23%; in [2], 30%. Also, the viability at 120 h, 2 µM in series [3] is 92%. Further, the IC50 in the series with L929 was over 100 µM. Moreover, the Ratio IC50 in the series listed under Homo sapiens [7] is 19.1. Moreover, in the series with MRP1, the selectivity ratio is over 662.

On to `O=c1cc(-c2ccccc2)oc2cc(OCCN(Cc3ccccc3)Cc3cn(CCOCCOc4ccc(-c5cc(=O)c6cc(F)ccc6o5)cc4)nn3)ccc12`, for which the Survival in series [1] was determined as 36%; in [2], 46%. In addition, in [3], the viability at 120 h, 2 µM is 87%. Moreover, the IC50 in the series on L929 was over 100 µM. The Ratio IC50 in the series filed under Homo sapiens [7] amounted to 26.5. Moreover, the selectivity ratio in the series with MRP1 is over 645.

Turning to `O=c1cc(-c2ccc(OCCOCCOCCn3cc(CCCOc4ccc(-c5cc(=O)c6ccc(F)cc6o5)cc4)nn3)cc2)oc2ccccc12`, the Survival in [1] worked out at 44%; in [2], 51%. Moreover, in [3], the viability at 120 h, 2 µM turned out to be 93%. Moreover, the IC50 in the series on L929 was over 100 µM. Besides, the Ratio IC50 in the series listed under Homo sapiens [7] was found to be 4. The selectivity ratio in the series with MRP1 was over 481.

In the case of `Cc1ccc2oc(-c3ccc(OCCCCc4cn(CCOCCOc5ccc(-c6cc(=O)c7ccccc7o6)cc5)nn4)cc3)cc(=O)c2c1`, the Survival in [1] was found to be 20%; in series [2], 25%. The viability at 120 h, 2 µM in series [3] is 85%. In addition, the IC50 in the series on L929 is over 57 µM. The Ratio IC50 in the series listed under Homo sapiens [7] came out at 69. Also, the selectivity ratio with MRP1 is over 553.

Turning to `O=c1cc(-c2ccc(OCCCc3cn(CCOCCOc4ccc5c(=O)cc(-c6ccccc6)oc5c4)nn3)cc2)oc2cc(F)ccc12` [listing 2 of 2 here], the result in the series listed under Homo sapiens [8], in the series listed under Homo sapiens [9] and in the series listed under Homo sapiens [10] was inactive. For the same compound, in the series filed under Homo sapiens [7], the Ratio IC50 came out at 40.7.

With `Cc1ccc2oc(-c3ccc(OCCOCCOCCn4cc(CCCOc5ccc(-c6cc(=O)c7ccc(F)cc7o6)cc5)nn4)cc3)cc(=O)c2c1`, the Survival in [1] stood at 45%; in series [2] it was 50%. The viability at 120 h, 2 µM in [3] turned out to be 95%. Besides, the 50% inhibitory concentration (IC50) with L929 is over 100 µM. In addition, the Ratio IC50 in the series listed under Homo sapiens [7] amounted to 36.9. Besides, in the series on MRP1, the selectivity ratio was over 826.

Take `O=c1cc(-c2ccc(OCCOCCn3cc(COCCOc4ccc5c(=O)cc(-c6ccccc6)oc5c4)nn3)cc2)oc2ccccc12`: the values for the Survival in series [1] and in series [2] were 31% and 46%, respectively. Besides, in series [3], the viability at 120 h, 2 µM was found to be 97%. The IC50 in the series with L929 is over 50 µM. Besides, the Ratio IC50 in the series filed under Homo sapiens [7] turned out to be 3.3. Further, the selectivity ratio with MRP1 is over 190.

As a reminder, the IC50 is the concentration that inhibits the measured activity by half.
